Where a name gives a salt, the structure may show the parent alone. Calls of active or inactive are those of the source. No cut-off for these calls is given here.
Experiments:
Thoracic aorta [1] = assay: Vasodilatory activity in Sprague-Dawley rat thoracic aorta assessed as relaxation of phenylephrine-induced vasoconstriction compound treated 5 mins after 200 uM NO-scavenger C-PTIO treatment; assay type: functional, tissue-based
How it was run: (§1)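 Male Sprague-Dawley rat (200-250 g) thoracic aorta rings, 2-4 mm, in Krebs-Henseleit buffer at 37°C, pH 7.45, 2 g basal tension, 1 hr equilibration, 70 mM KCl viability check. Pretreated with L-NAME (100 μM) and indomethacin (5 μM), then preconstricted with phenylephrine (100 nM). Donors added cumulatively; relaxation is delta tension as percent of maximal PE constriction. Sigmoidal fits by non-linear regression give EC50.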

Thoracic aorta [2] = assay: Potentiation of MahmaNonoate induced- vasodilatory activity in Sprague-Dawley rat thoracic aorta at 1 mM; assay type: functional, tissue-based; how it was run: as §1
Thoracic aorta [3] = assay: Potentiation of 1-Nitrosocyclohexyl acetate induced- vasodilatory activity in Sprague-Dawley rat thoracic aorta at 1 mM; assay type: functional, tissue-based; how it was run: as §1
Thoracic aorta [4] = assay: Vasodilatory activity in Sprague-Dawley rat thoracic aorta assessed as relaxation of phenylephrine-induced vasoconstriction at 0.01 nM to 100 uM; assay type: functional, tissue-based; how it was run: as §1
Thoracic aorta [5] = assay: Vasodilatory activity in Sprague-Dawley rat thoracic aorta assessed as relaxation of phenylephrine-induced vasoconstriction compound treated 5 mins after 1 uM soluble guanylate cyclase inhibitor ODQ treatment; assay type: functional, tissue-based; how it was run: as §1
Rattus norvegicus [6] = species on record: Rattus norvegicus; assay: Vasodilatory activity in rat aorta assessed as relaxation of phenylephrine-induced vasoconstriction
Rattus norvegicus [7] = species on record: Rattus norvegicus; assay: Vasodilatory activity in rat thoracic aorta assessed as relaxation of phenylephrine-induced vasoconstriction
Thoracic aorta [8] = assay: Inhibition of 1-Nitrosocyclohexyl acetate induced- vasodilatory activity in Sprague-Dawley rat thoracic aorta at 0.1 to 1 mM; assay type: functional, tissue-based; how it was run: as §1
Thoracic aorta [9] = assay: Vasodilatory activity in Sprague-Dawley rat thoracic aorta assessed as relaxation of phenylephrine-induced vasoconstriction at 0.01 nM to 1 uM in presence of 21% oxygen; assay type: functional, tissue-based; how it was run: as §1
Thoracic aorta [10] = assay: Vasodilatory activity in Sprague-Dawley rat thoracic aorta assessed as relaxation of phenylephrine-induced vasoconstriction at 0.01 nM to 1 uM in presence 100 U/ml SOD at 21% oxygen; assay type: functional, tissue-based; how it was run: as §1
Thoracic aorta [11] = assay: Vasodilatory activity in Sprague-Dawley rat thoracic aorta assessed as relaxation of phenylephrine-induced vasoconstriction at 0.01 nM to 1 uM in presence of 1% oxygen; assay type: functional, tissue-based; how it was run: as §1
Thoracic aorta [12] = assay: Potentiation of 1-Nitrosocyclohexyl trifluoroacetate induced- vasodilatory activity in Sprague-Dawley rat thoracic aorta at 1 mM; assay type: functional, tissue-based; how it was run: as §1
Thoracic aorta [13] = assay: Inhibition of Angeli's salt induced- vasodilatory activity in Sprague-Dawley rat thoracic aorta at 0.1 to 1 mM; assay type: functional, tissue-based; how it was run: as §1
Thoracic aorta [14] = assay: Potentiation of Angeli's salt induced- vasodilatory activity in Sprague-Dawley rat thoracic aorta at 1 mM; assay type: functional, tissue-based; how it was run: as §1
Thoracic aorta [15] = assay: Inhibition of 1-Nitrosocyclohexyl trifluoroacetate induced- vasodilatory activity in Sprague-Dawley rat thoracic aorta at 0.1 to 1 mM; assay type: functional, tissue-based; how it was run: as §1
Rattus norvegicus [16] = species on record: Rattus norvegicus; assay: Ratio of compound EC50 to Angeli's salt EC50 for vasodilatory activity in rat aorta
Rattus norvegicus [17] = species on record: Rattus norvegicus; assay: Ratio of compound EC50 to Angeli's salt EC50 for vasodilatory activity in rat thoracic aorta

| EC50 (Rattus norvegicus [6]) | EC50 (Rattus norvegicus [7]) | Structure (SMILES) | Activity (Thoracic aorta [1]) | Activity (Thoracic aorta [2]) | Activity (Thoracic aorta [3]) | Activity (Thoracic aorta [4]) | Activity (Thoracic aorta [5]) | inhibition (Thoracic aorta [8]) | Activity (Thoracic aorta [9]) | Activity (Thoracic aorta [10]) | Activity (Thoracic aorta [11]) | Activity (Thoracic aorta [12]) | inhibition (Thoracic aorta [13]) | Activity (Thoracic aorta [14]) | inhibition (Thoracic aorta [15]) | Ratio EC50 (Rattus norvegicus [16]) | Ratio EC50 (Rattus norvegicus [17]) |
| --- | --- | --- | --- | --- | --- | --- | --- | --- | --- | --- | --- | --- | --- | --- | --- | --- | --- |
| 10000 nM | 10000 nM | CC(=O)OC1(N=O)CCCCC1 [1-NITROSOCYCLOHEXYL ACETATE] | inactive | inactive | inactive | Dose-dependent effect | inactive | inactive | Active | Active | Active | – | – | – | – | – | – |
| 880 nM | 880 nM | O=NC1(OC(=O)C(F)(F)F)CCCCC1 [1-NITROSOCYCLOHEXYL TRIFLUOROACETATE] | inactive | – | – | Dose-dependent effect | inactive | – | Active | Active | Active | Active | Active | Active | Active | 10 | 10 |

The next lines start with the molecule.

| Structure (SMILES) | EC50 (Rattus norvegicus [6]) | EC50 (Rattus norvegicus [7]) | Activity (Thoracic aorta [1]) | Activity (Thoracic aorta [2]) | Activity (Thoracic aorta [3]) | Activity (Thoracic aorta [4]) | Activity (Thoracic aorta [5]) | inhibition (Thoracic aorta [8]) | Activity (Thoracic aorta [9]) | Activity (Thoracic aorta [10]) | Activity (Thoracic aorta [11]) | Activity (Thoracic aorta [12]) | inhibition (Thoracic aorta [13]) | Activity (Thoracic aorta [14]) | inhibition (Thoracic aorta [15]) | Ratio EC50 (Rattus norvegicus [16]) | Ratio EC50 (Rattus norvegicus [17]) |
| --- | --- | --- | --- | --- | --- | --- | --- | --- | --- | --- | --- | --- | --- | --- | --- | --- | --- |
| CNCCCCCCN(C)N(O)N=O | – | – | inactive | inactive | inactive | Dose-dependent effect | inactive | – | – | – | – | – | – | – | – | – | – |
| [O-][N+]([O-])=NO [ANGELI'S SALT] | 82 nM | 82 nM | inactive | – | – | Dose-dependent effect | inactive | – | Active | Active | inactive | Active | Active | Active | Active | – | – |
| N[C@@H](CCC(=O)N[C@@H](CS)C(=O)NCC(=O)O)C(=O)O | – | – | – | – | – | – | – | inactive | – | – | – | – | Active | – | Active | – | – |
| CC(=O)N[C@@H](CS)C(=O)O | – | – | – | inactive | inactive | – | – | – | – | – | – | Active | – | Active | – | – | – |

Source: ChEMBL document CHEMBL1681634, “Acyloxy nitroso compounds as nitroxyl (HNO) donors: kinetics, reactions with thiols, and vasodilation properties” (J Med Chem, 2011)
